# Experimental data: ChEMBL document CHEMBL1141250, “Isolation, structure, and coccidiostat activity of coccidiostatin A” (J Nat Prod, 2007)
# Active and inactive are the calls of the source. The calls are words filed in the database; no cut-off is given here.
# Legend:
# Besnoitia jellisoni = test: Antiprotozoal activity against Besnoitia jellisoni trophozoites in HFF cells assessed as intactness of cell monolayer after 4 days by Ex-Bes assay; format: functional; settings: 96 h, read-out: ED50 (the source's name)
# Outline: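 Whole-cell in vitro Ex-Bes (extended Besnoitia) assay: B. jellisoni trachyzoites treated with test compounds. ED50 is the concentration giving 50% reduction of trachyzoites relative to an untreated control, read visually. Value is the average of two experiments run in duplicate.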
# Eimeria tenella [1] = test: Anticococcidal activity against Eimeria tenella infected chick at 416 ppm, po; format: functional, organism-based
# Outline: (§1)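 In vivo test in the minibird assay for coccidiosis (MAC) using Eimeria-infected chickens. Compounds were tested as purified material. Activity in this assay guided fractionation of the fungal extract.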
# Eimeria acervulina [2] = test: Anticococcidal activity against Eimeria acervulina infected chick at 416 ppm, po; format: functional, organism-based; outline: as §1
# Eimeria mitis [3] = test: Anticococcidal activity against Eimeria mitis infected chick at 416 ppm, po; format: functional, organism-based; outline: as §1
# Eimeria maxima [4] = test: Anticococcidal activity against Eimeria maxima infected chick at 416 ppm, po; format: functional, organism-based; outline: as §1
# Eimeria praecox [5] = test: Anticococcidal activity against Eimeria praecox infected chick at 416 ppm, po; format: functional; outline: as §1
# Eimeria tenella [6] = test: Anticococcidal activity against Eimeria tenella infected chick at 28 mg/kg, ip; format: functional, organism-based; design: dose 28 mg/kg; outline: as §1
# Eimeria acervulina [7] = test: Anticococcidal activity against Eimeria acervulina infected chick at 28 mg/kg, ip; format: functional, organism-based; design: dose 28 mg/kg; outline: as §1
# Eimeria mitis [8] = test: Anticococcidal activity against Eimeria mitis infected chick at 28 mg/kg, ip; format: functional, organism-based; design: dose 28 mg/kg; outline: as §1
# Eimeria maxima [9] = test: Anticococcidal activity against Eimeria maxima infected chick at 28 mg/kg, ip; format: functional, organism-based; design: dose 28 mg/kg; outline: as §1
# Eimeria praecox [10] = test: Anticococcidal activity against Eimeria praecox infected chick at 28 mg/kg, ip; format: functional, organism-based; design: dose 28 mg/kg; outline: as §1
# HFF [11] = test: Cytotoxicity against human HFF cells at 1 ug/ml by Ex-Bes assay; format: cell-based
# HFF [12] = test: Cytotoxicity against human HFF cells at =< 0.125 ug/ml by Ex-Bes assay; format: cell-based
# Eimeria tenella [13] = test: Anticococcidal activity against Eimeria tenella infected chick assessed as reduction of oocyst at 150 ppm after 48 hrs relative to control; format: functional; design: scale not given: the % may be the effect or the level left; outline: as §1
# Eimeria acervulina [14] = test: Anticococcidal activity against Eimeria acervulina infected chick assessed as reduction of oocyst at 150 ppm after 48 hrs relative to control; format: functional; design: scale not given: the % may be the effect or the level left; outline: as §1
# Eimeria acervulina [15] = test: Anticococcidal activity against Eimeria acervulina infected chick assessed as reduction of oocyst at 75 ppm after 48 hrs relative to control; format: functional; design: scale not given: the % may be the effect or the level left; outline: as §1
# Eimeria mitis [16] = test: Anticococcidal activity against Eimeria mitis infected chick assessed as reduction of oocyst at 150 ppm after 48 hrs relative to control; format: functional; design: scale not given: the % may be the effect or the level left; outline: as §1
# Eimeria maxima [17] = test: Anticococcidal activity against Eimeria maxima infected chick assessed as reduction of oocyst at 75 ppm after 48 hrs relative to control; format: functional, organism-based; outline: as §1
# Eimeria praecox [18] = test: Anticococcidal activity against Eimeria praecox infected chick assessed as reduction of oocyst at 75 ppm after 48 hrs relative to control; format: functional; outline: as §1
# HFF [19] = test: Cytotoxicity against human HFF cells at 500 ppm by Ex-Bes assay; format: cell-based
# Eimeria maxima [20] = test: Anticococcidal activity against Eimeria maxima infected chick assessed as reduction of oocyst at 150 ppm after 48 hrs relative to control; format: functional, organism-based; outline: as §1
# Eimeria praecox [21] = test: Anticococcidal activity against Eimeria praecox infected chick assessed as reduction of oocyst at 150 ppm after 48 hrs relative to control; format: functional; outline: as §1
# Eimeria tenella [22] = test: Anticococcidal activity against Eimeria tenella infected chick at 75 to 150 ppm; format: functional, organism-based; outline: as §1
# Eimeria acervulina [23] = test: Anticococcidal activity against Eimeria acervulina infected chick at 75 to 150 ppm; format: functional, organism-based; outline: as §1
# Eimeria mitis [24] = test: Anticococcidal activity against Eimeria mitis infected chick at 75 to 150 ppm; format: functional, organism-based; outline: as §1
# Eimeria maxima [25] = test: Anticococcidal activity against Eimeria maxima infected chick at 75 to 150 ppm; format: functional, organism-based; outline: as §1
# Eimeria praecox [26] = test: Anticococcidal activity against Eimeria praecox infected chick at 75 to 150 ppm; format: functional; outline: as §1
structure (smiles),measurement,setting,value
CC(=C/C(C)=C\[C@]1(C)O[C@@H](C)[C@]2(C)O[C@@H]21)/C=C(C)\C=C(C)/C=C(\C)[C@@H]1OC(=O)C(C)(C)C(=O)[C@H]1C [EMECORRGATIN A],EC50,Besnoitia jellisoni,1.39 µM
same,Activity,Eimeria tenella [1],inactive
same,Activity,Eimeria acervulina [2],inactive
same,Activity,Eimeria mitis [3],inactive
same,Activity,Eimeria maxima [4],inactive
same,Activity,Eimeria praecox [5],inactive
same,Activity,Eimeria tenella [6],inactive
same,Activity,Eimeria acervulina [7],inactive
same,Activity,Eimeria mitis [8],inactive
same,Activity,Eimeria maxima [9],inactive
same,Activity,Eimeria praecox [10],inactive
CCC(=O)CCCCC[C@@H]1NC(=O)[C@H]2CCCCN2C(=O)[C@H]([C@@H](C)CC)NC(=O)[C@H](Cc2cn(OC)c3ccccc23)NC1=O [APICIDIN],EC50,Besnoitia jellisoni,< 0.28 µM
same,Activity,HFF [11],Toxic
same,Activity,HFF [12],Non-toxic
CC1=C[C@@]2(C)O[C@@H](C)[C@@](C)(O)[C@H]2[C@@H]1/C=C/C=C/C=C/C=C/C1(C)C2OC(=O)C1(C)C(=O)C2C (stereo partly drawn) [COCCIDIOSTATIN A],Activity,Eimeria tenella [13],59%
same,Activity,Eimeria acervulina [14],74%
same,Activity,Eimeria acervulina [15],64%
same,Activity,Eimeria mitis [16],44%
same,Activity,Eimeria maxima [17],inactive
same,Activity,Eimeria praecox [18],inactive
same,Activity,HFF [19],Non-toxic
same,Activity,Eimeria maxima [20],inactive
same,Activity,Eimeria praecox [21],inactive
same,Activity,Eimeria tenella [22],Active
same,Activity,Eimeria acervulina [23],Active
same,Activity,Eimeria mitis [24],Active
same,Activity,Eimeria maxima [25],Active
same,Activity,Eimeria praecox [26],Active
